Results from ChEMBL document CHEMBL4354843, “Structure-Based Design of a Potent and Selective Covalent Inhibitor for SRC Kinase That Targets a P-Loop Cysteine” (J Med Chem, 2020).

How the values were obtained:
NCI-H1975 = test: Antiproliferative activity against human NCI-H1975 cells assessed as reduction in cell viability incubated for 72 hrs by cell-titer glo assay; conditions: NCI-H1975, 72 h
[1] = target: Activin receptor type-1B (Homo sapiens) (UniProt P36896); test: Binding affinity to wild-type human ACVR1B (S187 to I505 residues) expressed in bacterial expression system assessed as residual binding level at 1 uM by Kinomescan method relative to control
In short: (§1)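 KinomeScan, an active site-directed competition binding panel of 468 kinases. The test compound was at 1 μM. The readout is remaining kinase binding as a percentage of the DMSO control. Scores above 35% were treated as weak binding and not listed.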

[2] = target: Bone morphogenetic protein receptor type-2 (Homo sapiens) (UniProt Q13873); test: Binding affinity to wild-type human partial length BMPR2 (R179 to Q526 residues) expressed in mammalian expression system assessed as residual binding level at 1 uM by Kinomescan method relative to control
[3] = target: Calcium/calmodulin-dependent protein kinase type 1G (Homo sapiens) (UniProt Q96NX5); test: Binding affinity to wild-type human partial length CAMK1G (M1 to A342 residues) expressed in bacterial expression system assessed as residual binding level at 1 uM by Kinomescan method relative to control
Chain of Calcium/calmodulin-dependent protein kinase type 1G (Homo sapiens) (Q96NX5 whole entry, the tested form may be a part): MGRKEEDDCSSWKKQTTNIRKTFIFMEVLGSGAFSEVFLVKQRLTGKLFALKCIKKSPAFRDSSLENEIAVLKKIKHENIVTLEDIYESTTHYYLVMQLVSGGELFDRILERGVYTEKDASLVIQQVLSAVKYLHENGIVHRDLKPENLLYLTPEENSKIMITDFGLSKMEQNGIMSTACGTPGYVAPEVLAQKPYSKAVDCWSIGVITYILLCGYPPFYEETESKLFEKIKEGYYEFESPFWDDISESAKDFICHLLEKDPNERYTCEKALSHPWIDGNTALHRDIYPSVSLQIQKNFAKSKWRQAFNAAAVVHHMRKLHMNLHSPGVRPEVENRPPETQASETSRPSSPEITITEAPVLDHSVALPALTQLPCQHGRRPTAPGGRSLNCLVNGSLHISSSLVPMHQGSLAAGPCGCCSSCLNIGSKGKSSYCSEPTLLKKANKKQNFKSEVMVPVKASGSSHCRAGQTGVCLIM

[4] = target: CDK4/Cyclin D3 (Homo sapiens) (UniProt P11802+P30281); test: Binding affinity to wild-type human full length CDK4/cyclinD3 (M1 to E303 residues) expressed in mammalian expression system assessed as residual binding level at 1 uM by Kinomescan method relative to control
In short: (§2)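 Active-site-directed KinomeScan competition binding panel covering 468 kinases, compound tested at 1 μM. Each readout is the kinase signal remaining with compound, expressed as a percentage of the DMSO control. […]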

[5] = target: Casein kinase I isoform alpha-like (Homo sapiens) (UniProt Q8N752); test: Binding affinity to wild-type human full length CSNK1A1L (M1 to N337 residues) expressed in bacterial expression system assessed as residual binding level at 1 uM by Kinomescan method relative to control; in short: as §2
Chain of Casein kinase I isoform alpha-like (Homo sapiens) (Q8N752 whole entry, the tested form may be a part, canonical isoform): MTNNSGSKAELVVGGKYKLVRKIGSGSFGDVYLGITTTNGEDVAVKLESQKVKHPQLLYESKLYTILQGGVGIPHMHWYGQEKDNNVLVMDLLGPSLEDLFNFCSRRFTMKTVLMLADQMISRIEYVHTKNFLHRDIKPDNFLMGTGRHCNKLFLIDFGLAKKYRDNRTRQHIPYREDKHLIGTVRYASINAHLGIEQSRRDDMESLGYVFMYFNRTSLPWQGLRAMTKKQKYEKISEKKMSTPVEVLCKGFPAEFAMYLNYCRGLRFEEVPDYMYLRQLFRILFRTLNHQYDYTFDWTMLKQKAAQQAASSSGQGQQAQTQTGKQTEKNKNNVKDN

[6] = test system: Epidermal growth factor receptor (Homo sapiens), P00533 [G719S]; test: Binding affinity to human partial length EGFR G719S mutant (R669 to V1011 residues) expressed in bacterial expression system assessed as residual binding level at 1 uM by Kinomescan method relative to control
In short: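 KinomeScan active site-directed competition binding panel (468 kinases), compound tested at 1 μM. Result expressed as remaining kinase signal versus DMSO control (percent of control).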

[7] = target: Mitogen-activated protein kinase kinase kinase kinase 1 (Homo sapiens) (UniProt Q92918); test: Binding affinity to wild-type human full length HPK1 (M1 to R799 residues) expressed in bacterial expression system assessed as residual binding level at 1 uM by Kinomescan method relative to control; in short: as §2
[8] = target: Interleukin-1 receptor-associated kinase 4 (Homo sapiens) (UniProt Q9NWZ3); test: Binding affinity to wild-type human partial length IRAK4 (M1 to S460 residues) expressed in mammalian expression system assessed as residual binding level at 1 uM by Kinomescan method relative to control
[9] = target: MAP kinase-activated protein kinase 5 (Homo sapiens) (UniProt Q8IW41); test: Binding affinity to wild-type human partial length MAPKAPK5 (M1 to D322 residues) expressed in mammalian expression system assessed as residual binding level at 1 uM by Kinomescan method relative to control
Chain of MAP kinase-activated protein kinase 5 (Homo sapiens) (Q8IW41 whole entry, the tested form may be a part): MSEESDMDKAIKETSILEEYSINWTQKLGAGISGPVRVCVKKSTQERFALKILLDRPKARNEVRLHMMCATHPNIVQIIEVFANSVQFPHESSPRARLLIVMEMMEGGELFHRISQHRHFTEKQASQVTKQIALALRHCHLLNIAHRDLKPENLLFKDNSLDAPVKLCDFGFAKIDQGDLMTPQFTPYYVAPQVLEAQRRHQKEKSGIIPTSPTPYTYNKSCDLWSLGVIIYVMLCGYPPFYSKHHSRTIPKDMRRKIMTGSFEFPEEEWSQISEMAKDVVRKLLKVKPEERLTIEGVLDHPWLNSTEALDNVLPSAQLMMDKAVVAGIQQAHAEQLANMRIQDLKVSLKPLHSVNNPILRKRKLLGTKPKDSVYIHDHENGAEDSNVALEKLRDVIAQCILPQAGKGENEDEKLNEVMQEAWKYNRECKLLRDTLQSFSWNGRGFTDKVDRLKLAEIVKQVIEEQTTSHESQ

[10] = target: MAP kinase-interacting serine/threonine-protein kinase 1 (Homo sapiens) (UniProt Q9BUB5); test: Binding affinity to wild-type human full length MKNK1 (M1 to L424 residues) expressed in mammalian expression system assessed as residual binding level at 1 uM by Kinomescan method relative to control
Chain of MAP kinase-interacting serine/threonine-protein kinase 1 (Homo sapiens) (Q9BUB5 whole entry, looked up, the tested form may be a part): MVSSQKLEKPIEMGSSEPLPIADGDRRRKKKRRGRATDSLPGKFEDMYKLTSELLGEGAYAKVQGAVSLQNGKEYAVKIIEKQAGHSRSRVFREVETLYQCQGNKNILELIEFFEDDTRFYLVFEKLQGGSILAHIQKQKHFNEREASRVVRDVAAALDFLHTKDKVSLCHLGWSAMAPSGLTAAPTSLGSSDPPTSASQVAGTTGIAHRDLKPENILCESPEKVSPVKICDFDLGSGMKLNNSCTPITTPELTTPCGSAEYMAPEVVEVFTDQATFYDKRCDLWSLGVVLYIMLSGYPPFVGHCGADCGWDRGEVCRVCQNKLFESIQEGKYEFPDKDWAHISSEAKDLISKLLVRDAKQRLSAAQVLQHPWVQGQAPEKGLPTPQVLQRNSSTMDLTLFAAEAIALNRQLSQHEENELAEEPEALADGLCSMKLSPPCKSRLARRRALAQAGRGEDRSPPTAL
In short: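 Active-site-directed competition binding panel (KinomeScan) covering 468 kinases. Test agent was screened at 1 μM. The read-out is the remaining kinase signal expressed relative to a DMSO control. Scores above 35%, taken as weak binding, were not reported.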

[11] = target: Serine/threonine-protein kinase PAK 2 (Homo sapiens) (UniProt Q13177); test: Binding affinity to wild-type human partial length PAK2 (P151 to R525 residues) expressed in bacterial expression system assessed as residual binding level at 1 uM by Kinomescan method relative to control
Chain of Serine/threonine-protein kinase PAK 2 (Homo sapiens) (Q13177 whole entry, the tested form may be a part): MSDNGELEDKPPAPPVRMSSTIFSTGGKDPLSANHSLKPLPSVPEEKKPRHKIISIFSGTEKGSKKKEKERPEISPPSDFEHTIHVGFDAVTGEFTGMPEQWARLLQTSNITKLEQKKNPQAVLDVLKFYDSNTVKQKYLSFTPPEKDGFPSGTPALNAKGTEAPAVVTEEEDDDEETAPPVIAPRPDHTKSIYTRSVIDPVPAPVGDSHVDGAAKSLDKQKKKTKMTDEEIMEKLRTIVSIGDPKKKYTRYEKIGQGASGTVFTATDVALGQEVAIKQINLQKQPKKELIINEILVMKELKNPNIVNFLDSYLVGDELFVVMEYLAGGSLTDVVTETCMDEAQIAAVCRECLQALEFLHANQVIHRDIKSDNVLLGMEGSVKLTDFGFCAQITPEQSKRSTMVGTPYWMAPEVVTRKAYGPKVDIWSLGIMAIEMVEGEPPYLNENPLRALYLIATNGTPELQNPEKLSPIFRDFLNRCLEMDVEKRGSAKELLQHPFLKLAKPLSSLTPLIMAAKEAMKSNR
In short: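 Active-site-directed competition binding panel of 468 kinases (KinomeScan), compound at 1 μM. The read-out is kinase remaining bound, given as a percentage of the DMSO control. […]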

[12] = target: Phosphatidylinositol 4,5-bisphosphate 3-kinase catalytic subunit gamma isoform (Homo sapiens) (UniProt P48736); test: Binding affinity to wild-type human partial length PIK3CG (S144 to A1102 residues) expressed in mammalian expression system assessed as residual binding level at 1 uM by Kinomescan method relative to control
Chain of Phosphatidylinositol 4,5-bisphosphate 3-kinase catalytic subunit gamma isoform (Homo sapiens) (P48736 whole entry, looked up, the tested form may be a part, canonical isoform): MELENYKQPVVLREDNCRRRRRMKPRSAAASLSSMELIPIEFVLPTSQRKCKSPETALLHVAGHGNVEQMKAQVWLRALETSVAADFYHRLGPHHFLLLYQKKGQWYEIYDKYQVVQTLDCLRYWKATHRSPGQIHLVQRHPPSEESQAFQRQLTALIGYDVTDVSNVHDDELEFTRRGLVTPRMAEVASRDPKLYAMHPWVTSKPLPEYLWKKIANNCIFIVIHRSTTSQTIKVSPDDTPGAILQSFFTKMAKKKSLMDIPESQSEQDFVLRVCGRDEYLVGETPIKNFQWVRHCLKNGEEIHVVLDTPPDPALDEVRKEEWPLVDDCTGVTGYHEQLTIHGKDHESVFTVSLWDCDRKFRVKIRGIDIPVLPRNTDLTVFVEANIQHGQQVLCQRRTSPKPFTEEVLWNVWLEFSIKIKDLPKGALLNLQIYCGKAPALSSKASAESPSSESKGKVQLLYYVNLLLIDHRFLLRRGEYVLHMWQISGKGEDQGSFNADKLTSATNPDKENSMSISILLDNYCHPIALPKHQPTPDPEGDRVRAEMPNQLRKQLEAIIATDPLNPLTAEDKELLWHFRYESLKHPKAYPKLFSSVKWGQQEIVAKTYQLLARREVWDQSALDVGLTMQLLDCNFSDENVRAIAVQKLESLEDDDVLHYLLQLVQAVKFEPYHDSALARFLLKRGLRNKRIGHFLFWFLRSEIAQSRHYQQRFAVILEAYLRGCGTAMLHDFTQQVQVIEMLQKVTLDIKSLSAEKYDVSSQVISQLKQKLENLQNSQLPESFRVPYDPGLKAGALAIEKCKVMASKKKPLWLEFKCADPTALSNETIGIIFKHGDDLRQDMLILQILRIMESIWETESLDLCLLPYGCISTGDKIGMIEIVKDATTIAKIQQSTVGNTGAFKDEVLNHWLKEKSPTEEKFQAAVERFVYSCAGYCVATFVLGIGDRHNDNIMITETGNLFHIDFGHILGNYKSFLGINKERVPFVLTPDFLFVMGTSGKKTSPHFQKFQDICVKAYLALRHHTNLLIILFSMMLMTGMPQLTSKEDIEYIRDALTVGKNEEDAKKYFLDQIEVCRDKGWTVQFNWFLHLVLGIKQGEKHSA

[13] = target: Phosphatidylinositol 5-phosphate 4-kinase type-2 beta (Homo sapiens) (UniProt P78356); test: Binding affinity to wild-type human full length PIP5K2B (M1 to T416 residues) expressed in bacterial expression system assessed as residual binding level at 1 uM by Kinomescan method relative to control; in short: as §1
[14] = target: Protein kinase C eta type (Homo sapiens) (UniProt P24723); test: Binding affinity to wild-type human partial length PRKCH (S324 to P683 residues) expressed in bacterial expression system assessed as residual binding level at 1 uM by Kinomescan method relative to control
[15] = target: Ribosomal protein S6 kinase alpha-1 (Homo sapiens) (UniProt Q15418); test: Binding affinity to wild-type human partial length C- terminal RSK1 kinase domain 2 (P360 to L681 residues) expressed in bacterial expression system assessed as residual binding level at 1 uM by Kinomescan method relative to control
Chain of Ribosomal protein S6 kinase alpha-1 (Homo sapiens) (Q15418 whole entry, the tested form may be a part): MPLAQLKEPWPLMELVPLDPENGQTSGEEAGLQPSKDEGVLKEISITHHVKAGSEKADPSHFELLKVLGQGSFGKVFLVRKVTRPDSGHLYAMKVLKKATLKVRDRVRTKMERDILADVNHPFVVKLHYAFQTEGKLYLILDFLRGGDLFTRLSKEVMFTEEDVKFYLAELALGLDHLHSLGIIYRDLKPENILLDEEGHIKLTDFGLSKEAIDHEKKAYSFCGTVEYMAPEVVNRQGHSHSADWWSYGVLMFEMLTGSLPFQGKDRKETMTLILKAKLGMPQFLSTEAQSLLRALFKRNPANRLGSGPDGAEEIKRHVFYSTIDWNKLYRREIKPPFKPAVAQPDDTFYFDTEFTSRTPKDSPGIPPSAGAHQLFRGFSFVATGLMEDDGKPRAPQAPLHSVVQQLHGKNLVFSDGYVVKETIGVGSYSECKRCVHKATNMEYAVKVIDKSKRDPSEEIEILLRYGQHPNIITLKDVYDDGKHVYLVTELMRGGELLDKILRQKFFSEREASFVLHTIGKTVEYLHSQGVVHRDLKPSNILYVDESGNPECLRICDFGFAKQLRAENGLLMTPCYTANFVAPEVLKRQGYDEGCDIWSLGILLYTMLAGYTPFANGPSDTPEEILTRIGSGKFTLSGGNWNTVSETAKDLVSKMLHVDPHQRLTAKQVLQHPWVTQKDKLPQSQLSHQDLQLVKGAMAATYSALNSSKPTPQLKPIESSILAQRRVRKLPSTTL

[16] = target: Ribosomal protein S6 kinase alpha-3 (Homo sapiens) (UniProt P51812); test: Binding affinity to wild-type human partial length C-terminal RSK2 kinase domain 2 (V402 to S715 residues) expressed in mammalian expression system assessed as residual binding level at 1 uM by Kinomescan method relative to control
[17] = target: TRAF2 and NCK-interacting protein kinase (Homo sapiens) (UniProt Q9UKE5); test: Binding affinity to wild-type human partial length TNIK (D4 to K311 residues) expressed in bacterial expression system assessed as residual binding level at 1 uM by Kinomescan method relative to control
[18] = target: NT-3 growth factor receptor (Homo sapiens) (UniProt Q16288); test: Binding affinity to wild-type human partial length TRKC (Q531 to G825 residues) expressed in mammalian expression system assessed as residual binding level at 1 uM by Kinomescan method relative to control
[19] = target: Phosphatidylinositol 3-kinase catalytic subunit type 3 (Homo sapiens) (UniProt Q8NEB9); test: Binding affinity to wild-type human partial length VPS34 (S282 to H879 residues) expressed in mammalian expression system assessed as residual binding level at 1 uM by Kinomescan method relative to control
Chain of Phosphatidylinositol 3-kinase catalytic subunit type 3 (Homo sapiens) (Q8NEB9 whole entry, the tested form may be a part): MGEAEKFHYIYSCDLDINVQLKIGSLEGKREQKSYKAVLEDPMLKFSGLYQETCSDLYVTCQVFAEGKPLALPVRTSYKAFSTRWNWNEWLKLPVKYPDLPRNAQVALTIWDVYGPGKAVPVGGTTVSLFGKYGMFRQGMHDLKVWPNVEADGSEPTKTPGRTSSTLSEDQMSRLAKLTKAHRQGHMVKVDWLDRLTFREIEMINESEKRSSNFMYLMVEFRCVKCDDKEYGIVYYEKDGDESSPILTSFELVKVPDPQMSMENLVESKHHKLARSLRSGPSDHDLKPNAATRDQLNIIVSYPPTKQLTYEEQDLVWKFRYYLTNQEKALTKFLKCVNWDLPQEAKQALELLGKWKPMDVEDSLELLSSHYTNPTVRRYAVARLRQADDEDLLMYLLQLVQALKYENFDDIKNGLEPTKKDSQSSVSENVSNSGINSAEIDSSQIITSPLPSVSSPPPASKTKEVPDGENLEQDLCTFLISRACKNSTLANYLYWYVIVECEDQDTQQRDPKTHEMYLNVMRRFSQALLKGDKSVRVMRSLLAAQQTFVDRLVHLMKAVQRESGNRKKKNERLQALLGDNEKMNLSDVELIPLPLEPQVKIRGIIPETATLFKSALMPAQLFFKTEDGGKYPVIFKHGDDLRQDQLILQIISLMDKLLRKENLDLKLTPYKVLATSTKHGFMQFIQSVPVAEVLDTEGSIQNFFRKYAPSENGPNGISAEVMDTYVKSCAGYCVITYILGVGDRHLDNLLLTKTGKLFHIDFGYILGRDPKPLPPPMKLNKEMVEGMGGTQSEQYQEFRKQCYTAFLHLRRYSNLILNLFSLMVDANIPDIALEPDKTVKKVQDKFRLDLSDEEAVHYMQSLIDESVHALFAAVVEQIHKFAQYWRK
In short: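 Active site-directed competition binding panel (KinomeScan, 468 kinases). Test compound at 1 μM. Read-out is kinase binding remaining versus DMSO control, expressed as percent of control. Scores above 35% are treated as weak binding.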

With `C=CC(=O)Nc1ccccc1Nc1nc(Nc2ccc(N3CCN(C)CC3)cc2)ncc1C(=O)Nc1c(C)cccc1Cl` the IC50 (NCI-H1975) was 300 nM, the Activity [1] was 93% and the Activity [2] was 100%. The Activity [3] was 100%, the Activity [4] was 100% and the Activity [5] was 100%. It also gave an Activity [6] of 95%, an Activity [7] of 100% and an Activity [8] of 100%. For the same compound, the Activity [9] was 100%, the Activity [10] was 92% and the Activity [11] was 97%. It also gave an Activity [12] of 100%, an Activity [13] of 99% and an Activity [14] of 100%. The Activity [15] was 100%, the Activity [16] was 100% and the Activity [17] was 100%. For the same compound, the Activity [18] was 100% and the Activity [19] was 98%.
